Measurements as given in ChEMBL document CHEMBL2057152, “Synthesis and antibacterial activity against Clostridium difficile of novel demethylvancomycin derivatives” (2012).
Values after ≈ are worked out from the molar mass of the structure shown.

Key:
Type in all cases: functional
Clostridioides difficile [1] = assay: Antibacterial activity against Clostridium difficile ATCC 700792 after 16 hrs by two-fold serial dilution method; conditions: ATCC 700792, 16 h
How it was run: (§1)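 CLSI agar dilution MIC. Compounds are dissolved in 50% water in DMSO as a stock, twofold serially diluted in sterile water, then diluted 10-fold into Mueller-Hinton agar. Organisms are grown in MH broth at 35 °C for 8 h and adjusted to 0.5 McFarland. They are applied to the drug-containing plates by multipoint inoculator and incubated at 35 °C for 16 h. Vancomycin and demethylvancomycin serve as controls.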

Enterococcus faecalis = assay: Antibacterial activity against Enterococcus faecalis ATCC 700802 after 16 hrs by two-fold serial dilution method; conditions: ATCC 700802, 16 h; how it was run: as §1
[2] = Antibacterial activity against Clostridium difficile ATCC 43255 after 16 hrs by two-fold serial dilution method; conditions: Clostridioides difficile, ATCC 43255, 16 h; how it was run: as §1
Clostridioides difficile [3] = assay: Antibacterial activity against Clostridium difficile ATCC 700057 after 16 hrs by two-fold serial dilution method; conditions: ATCC 700057, 16 h; how it was run: as §1
Clostridioides difficile [4] = assay: Antibacterial activity against Clostridium difficile IQCC 23903 after 16 hrs by two-fold serial dilution method; conditions: IQCC 23903, 16 h; how it was run: as §1
Clostridioides difficile [5] = assay: Ratio of MIC for vancomycin to compound MIC for Clostridium difficile IQCC 23903 after 16 hrs by two-fold serial dilution method
Clostridioides difficile [6] = assay: Ratio of MIC for vancomycin to compound MIC for Clostridium difficile ATCC 700792 after 16 hrs by two-fold serial dilution method
Clostridioides difficile [7] = assay: Ratio of MIC for demethylvancomycin to compound MIC for Clostridium difficile ATCC 700057 after 16 hrs by two-fold serial dilution method
Clostridioides difficile [8] = assay: Ratio of MIC for demethylvancomycin to compound MIC for Clostridium difficile ATCC 43255 after 16 hrs by two-fold serial dilution method
Clostridioides difficile [9] = assay: Ratio of MIC for demethylvancomycin to compound MIC for Clostridium difficile IQCC 23903 after 16 hrs by two-fold serial dilution method
Clostridioides difficile [10] = assay: Ratio of MIC for demethylvancomycin to compound MIC for Clostridium difficile ATCC 700792 after 16 hrs by two-fold serial dilution method
Clostridioides difficile [11] = assay: Ratio of MIC for vancomycin to compound MIC for Clostridium difficile ATCC 700057 after 16 hrs by two-fold serial dilution method
Clostridioides difficile [12] = assay: Ratio of MIC for vancomycin to compound MIC for Clostridium difficile ATCC 43255 after 16 hrs by two-fold serial dilution method

SMILES | MIC (Clostridioides difficile [1]) | MIC (Enterococcus faecalis) | MIC [2] | MIC (Clostridioides difficile [3]) | MIC (Clostridioides difficile [4]) | Ratio (Clostridioides difficile [5]) | Ratio (Clostridioides difficile [6]) | Ratio (Clostridioides difficile [7]) | Ratio (Clostridioides difficile [8]) | Ratio (Clostridioides difficile [9]) | Ratio (Clostridioides difficile [10]) | Ratio (Clostridioides difficile [11]) | Ratio (Clostridioides difficile [12])
CCCCCCCCCCCCCN[C@@]1(C)C[C@H](O[C@H]2[C@H](Oc3c4cc5cc3Oc3ccc(cc3Cl)[C@@H](O)[C@@H](NC(=O)[C@H](N)CC(C)C)C(=O)N[C@@H](CC(N)=O)C(=O)N[C@H]5C(=O)N[C@H]3C(=O)N[C@H](C(=O)N[C@H](C(=O)O)c5cc(O)cc(O)c5-c5cc3ccc5O)[C@H](O)c3ccc(c(Cl)c3)O4)O[C@H](CO)[C@@H](O)[C@@H]2O)O[C@@H](C)[C@H]1O | 2 µg/mL (≈ 1.24 µM) | 4 µg/mL (≈ 2.47 µM) | 1 µg/mL (≈ 0.618 µM) | 2 µg/mL (≈ 1.24 µM) | 1 µg/mL (≈ 0.618 µM) |  |  |  |  |  |  |  | 
CCC(CC)CN[C@@]1(C)C[C@H](O[C@H]2[C@H](Oc3c4cc5cc3Oc3ccc(cc3Cl)[C@@H](O)[C@@H](NC(=O)[C@H](N)CC(C)C)C(=O)N[C@@H](CC(N)=O)C(=O)N[C@H]5C(=O)N[C@H]3C(=O)N[C@H](C(=O)N[C@H](C(=O)O)c5cc(O)cc(O)c5-c5cc3ccc5O)[C@H](O)c3ccc(c(Cl)c3)O4)O[C@H](CO)[C@@H](O)[C@@H]2O)O[C@@H](C)[C@H]1O | 2 µg/mL (≈ 1.32 µM) | 32 µg/mL (≈ 21.1 µM) | 2 µg/mL (≈ 1.32 µM) | 2 µg/mL (≈ 1.32 µM) | 2 µg/mL (≈ 1.32 µM) |  |  |  |  |  |  |  | 
CC(C)C[C@@H](N)C(=O)N[C@H]1C(=O)N[C@@H](CC(N)=O)C(=O)N[C@H]2C(=O)N[C@H]3C(=O)N[C@H](C(=O)N[C@H](C(=O)O)c4cc(O)cc(O)c4-c4cc3ccc4O)[C@H](O)c3ccc(c(Cl)c3)Oc3cc2cc(c3O[C@@H]2O[C@H](CO)[C@@H](O)[C@H](O)[C@H]2O[C@H]2C[C@](C)(NCc3ccc(Cl)cc3)[C@H](O)[C@H](C)O2)Oc2ccc(cc2Cl)[C@H]1O | 0.25 µg/mL (≈ 0.16 µM) | 16 µg/mL (≈ 10.3 µM) | 0.25 µg/mL (≈ 0.16 µM) | 0.5 µg/mL (≈ 0.321 µM) | 0.25 µg/mL (≈ 0.16 µM) | 2 | 2 | 2 | 2 | 2 | 2 | 2 | 2
CN[C@H](CC(C)C)C(=O)N[C@H]1C(=O)N[C@@H](CC(N)=O)C(=O)N[C@H]2C(=O)N[C@H]3C(=O)N[C@H](C(=O)N[C@H](C(=O)O)c4cc(O)cc(O)c4-c4cc3ccc4O)[C@H](O)c3ccc(c(Cl)c3)Oc3cc2cc(c3O[C@@H]2O[C@H](CO)[C@@H](O)[C@H](O)[C@H]2O[C@H]2C[C@](C)(N)[C@H](O)[C@H](C)O2)Oc2ccc(cc2Cl)[C@H]1O [VANCOMYCIN] | 1 µg/mL (≈ 0.69 µM) | 32 µg/mL (≈ 22.1 µM) | 1 µg/mL (≈ 0.69 µM) | 0.5 µg/mL (≈ 0.345 µM) | 0.5 µg/mL (≈ 0.345 µM) |  |  |  |  |  |  |  | 
CCCCCCCN[C@@]1(C)C[C@H](O[C@H]2[C@H](Oc3c4cc5cc3Oc3ccc(cc3Cl)[C@@H](O)[C@@H](NC(=O)[C@H](N)CC(C)C)C(=O)N[C@@H](CC(N)=O)C(=O)N[C@H]5C(=O)N[C@H]3C(=O)N[C@H](C(=O)N[C@H](C(=O)O)c5cc(O)cc(O)c5-c5cc3ccc5O)[C@H](O)c3ccc(c(Cl)c3)O4)O[C@H](CO)[C@@H](O)[C@@H]2O)O[C@@H](C)[C@H]1O | 0.5 µg/mL (≈ 0.326 µM) | 8 µg/mL (≈ 5.22 µM) | 0.5 µg/mL (≈ 0.326 µM) | 0.25 µg/mL (≈ 0.163 µM) | 0.25 µg/mL (≈ 0.163 µM) | 2 | 2 | 2 | 2 | 2 | 2 | 2 | 2
CC(C)C[C@@H](N)C(=O)N[C@H]1C(=O)N[C@@H](CC(N)=O)C(=O)N[C@H]2C(=O)N[C@H]3C(=O)N[C@H](C(=O)N[C@H](C(=O)O)c4cc(O)cc(O)c4-c4cc3ccc4O)[C@H](O)c3ccc(c(Cl)c3)Oc3cc2cc(c3O[C@@H]2O[C@H](CO)[C@@H](O)[C@H](O)[C@H]2O[C@H]2C[C@](C)(NCC3CCCCC3)[C@H](O)[C@H](C)O2)Oc2ccc(cc2Cl)[C@H]1O | 1 µg/mL (≈ 0.653 µM) | 16 µg/mL (≈ 10.4 µM) | 1 µg/mL (≈ 0.653 µM) | 0.5 µg/mL (≈ 0.326 µM) | 0.5 µg/mL (≈ 0.326 µM) |  |  |  |  |  |  |  | 
CC(C)C[C@@H](N)C(=O)N[C@H]1C(=O)N[C@@H](CC(N)=O)C(=O)N[C@H]2C(=O)N[C@H]3C(=O)N[C@H](C(=O)N[C@H](C(=O)O)c4cc(O)cc(O)c4-c4cc3ccc4O)[C@H](O)c3ccc(c(Cl)c3)Oc3cc2cc(c3O[C@@H]2O[C@H](CO)[C@@H](O)[C@H](O)[C@H]2O[C@H]2C[C@](C)(NCc3cc4ccccc4o3)[C@H](O)[C@H](C)O2)Oc2ccc(cc2Cl)[C@H]1O | 1 µg/mL (≈ 0.639 µM) | 8 µg/mL (≈ 5.11 µM) | 1 µg/mL (≈ 0.639 µM) | 0.5 µg/mL (≈ 0.319 µM) | 0.5 µg/mL (≈ 0.319 µM) |  |  |  |  |  |  |  | 
COc1ccc(CN[C@@]2(C)C[C@H](O[C@H]3[C@H](Oc4c5cc6cc4Oc4ccc(cc4Cl)[C@@H](O)[C@@H](NC(=O)[C@H](N)CC(C)C)C(=O)N[C@@H](CC(N)=O)C(=O)N[C@H]6C(=O)N[C@H]4C(=O)N[C@H](C(=O)N[C@H](C(=O)O)c6cc(O)cc(O)c6-c6cc4ccc6O)[C@H](O)c4ccc(c(Cl)c4)O5)O[C@H](CO)[C@@H](O)[C@@H]3O)O[C@@H](C)[C@H]2O)cc1 | 1 µg/mL (≈ 0.643 µM) | 16 µg/mL (≈ 10.3 µM) | 0.5 µg/mL (≈ 0.321 µM) | 0.5 µg/mL (≈ 0.321 µM) | 0.5 µg/mL (≈ 0.321 µM) |  |  |  |  |  |  |  | 
CC(C)CCN[C@@]1(C)C[C@H](O[C@H]2[C@H](Oc3c4cc5cc3Oc3ccc(cc3Cl)[C@@H](O)[C@@H](NC(=O)[C@H](N)CC(C)C)C(=O)N[C@@H](CC(N)=O)C(=O)N[C@H]5C(=O)N[C@H]3C(=O)N[C@H](C(=O)N[C@H](C(=O)O)c5cc(O)cc(O)c5-c5cc3ccc5O)[C@H](O)c3ccc(c(Cl)c3)O4)O[C@H](CO)[C@@H](O)[C@@H]2O)O[C@@H](C)[C@H]1O | 1 µg/mL (≈ 0.664 µM) | 32 µg/mL (≈ 21.3 µM) | 1 µg/mL (≈ 0.664 µM) | 1 µg/mL (≈ 0.664 µM) | 0.5 µg/mL (≈ 0.332 µM) |  |  |  |  |  |  |  | 
CC(C)C[C@@H](N)C(=O)N[C@H]1C(=O)N[C@@H](CC(N)=O)C(=O)N[C@H]2C(=O)N[C@H]3C(=O)N[C@H](C(=O)N[C@H](C(=O)O)c4cc(O)cc(O)c4-c4cc3ccc4O)[C@H](O)c3ccc(c(Cl)c3)Oc3cc2cc(c3O[C@@H]2O[C@H](CO)[C@@H](O)[C@H](O)[C@H]2O[C@H]2C[C@](C)(NCc3ccc(F)cc3)[C@H](O)[C@H](C)O2)Oc2ccc(cc2Cl)[C@H]1O | 0.5 µg/mL (≈ 0.324 µM) | 16 µg/mL (≈ 10.4 µM) | 0.5 µg/mL (≈ 0.324 µM) | 0.5 µg/mL (≈ 0.324 µM) | 0.5 µg/mL (≈ 0.324 µM) |  |  |  |  |  |  |  | 
CC(C)C[C@@H](N)C(=O)N[C@H]1C(=O)N[C@@H](CC(N)=O)C(=O)N[C@H]2C(=O)N[C@H]3C(=O)N[C@H](C(=O)N[C@H](C(=O)O)c4cc(O)cc(O)c4-c4cc3ccc4O)[C@H](O)c3ccc(c(Cl)c3)Oc3cc2cc(c3O[C@@H]2O[C@H](CO)[C@@H](O)[C@H](O)[C@H]2O[C@H]2C[C@](C)(NCc3cccs3)[C@H](O)[C@H](C)O2)Oc2ccc(cc2Cl)[C@H]1O | 0.5 µg/mL (≈ 0.326 µM) | 32 µg/mL (≈ 20.9 µM) | 0.5 µg/mL (≈ 0.326 µM) | 0.5 µg/mL (≈ 0.326 µM) | 0.5 µg/mL (≈ 0.326 µM) |  |  |  |  |  |  |  | 
CC(C)=CCC/C(C)=C/CN[C@@]1(C)C[C@H](O[C@H]2[C@H](Oc3c4cc5cc3Oc3ccc(cc3Cl)[C@@H](O)[C@@H](NC(=O)[C@H](N)CC(C)C)C(=O)N[C@@H](CC(N)=O)C(=O)N[C@H]5C(=O)N[C@H]3C(=O)N[C@H](C(=O)N[C@H](C(=O)O)c5cc(O)cc(O)c5-c5cc3ccc5O)[C@H](O)c3ccc(c(Cl)c3)O4)O[C@H](CO)[C@@H](O)[C@@H]2O)O[C@@H](C)[C@H]1O | 0.5 µg/mL (≈ 0.318 µM) | 16 µg/mL (≈ 10.2 µM) | 0.5 µg/mL (≈ 0.318 µM) | 0.5 µg/mL (≈ 0.318 µM) | 0.5 µg/mL (≈ 0.318 µM) |  |  |  |  |  |  |  | 
CC(C)C[C@@H](N)C(=O)N[C@@H]1C(=O)N[C@@H](CC(N)=O)C(=O)N[C@H]2C(=O)N[C@H]3C(=O)N[C@H](C(=O)N[C@H](C(=O)O)c4cc(O)cc(O)c4-c4cc3ccc4O)[C@H](O)c3ccc(c(Cl)c3)Oc3cc2cc(c3O[C@@H]2O[C@H](CO)[C@@H](O)[C@H](O)[C@H]2O[C@H]2C[C@](C)(N)C(O)[C@H](C)O2)Oc2ccc(cc2Cl)[C@H]1O (stereo partly specified) [DEMETHYLVANCOMYCIN] | 0.5 µg/mL (≈ 0.348 µM) | > 32 µg/mL | 0.5 µg/mL (≈ 0.348 µM) | 0.5 µg/mL (≈ 0.348 µM) | 0.5 µg/mL (≈ 0.348 µM) |  |  |  |  |  |  |  | 
CC(C)C[C@@H](N)C(=O)N[C@H]1C(=O)N[C@@H](CC(N)=O)C(=O)N[C@H]2C(=O)N[C@H]3C(=O)N[C@H](C(=O)N[C@H](C(=O)O)c4cc(O)cc(O)c4-c4cc3ccc4O)[C@H](O)c3ccc(c(Cl)c3)Oc3cc2cc(c3O[C@@H]2O[C@H](CO)[C@@H](O)[C@H](O)[C@H]2O[C@H]2C[C@](C)(NCc3ccco3)[C@H](O)[C@H](C)O2)Oc2ccc(cc2Cl)[C@H]1O | 0.5 µg/mL (≈ 0.33 µM) | 32 µg/mL (≈ 21.1 µM) | 0.5 µg/mL (≈ 0.33 µM) | 0.5 µg/mL (≈ 0.33 µM) | 0.5 µg/mL (≈ 0.33 µM) |  |  |  |  |  |  |  | 
